Sequences and labels used below:
B1: tRNA (parent)
chain: GUUCCGUUGGCGUAAUGGUAACGCGUCUCCCUCCUAAGGAGAAGACUGCGGGUUCGAGUCCCGUACGGAACG

From the RNAGym collection of RNA variant scans (doi:10.1126/science.aae0568) come the findings set out here.

This sample holds only a part of the variants without activity.

In the data set the parent is B1. The data set can be described thus: yeast fitness relative to wild type (ratio to wild type); higher = fitter; tRNA-Arg(CCU), competitive growth, 37 C, YPD. In short, it runs like this:
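Amplicons of the tRNA-Arg(CCU) gene were sequenced, 100-nucleotide paired-end, from the start population and from each end population of a pooled yeast competition. The competition, in six parallel replicates, lasted 24 hours in YPD at 37°C. Fitness relative to wild type was calculated from changes in genotype frequencies. Genotypes had to have ≥ 100 starting reads, and estimates < 0.5 were set to 0.5.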
For GUUCCGUUGGCGUAAUGGUAACGCAUCUCCGUCCUAAGGAGAAGACUGCGGGUUGGAGUCCCGUACGGAACG, the yeast fitness is at most 0.5.
As for GUUCCGUUGGCGUAAUGGUAACGCAUCUCCGUCCUAAGGAGAAGUCUGCGGGUUCGAGUCCCGUACGGAACG, the yeast fitness amounted to 0.612.
Under GUUCCGUUGGCGUAAUGGUAACGCAUCUCCUUCCUAAGGAGAAGACUGCGGGUUCGAGUCCCGUACGGAACG stands 0.923; under GUUCCGUUGGCGUAAUGGUAACGCAUCUCCGUCCUAAGGAGAAGACUGCGGGUUCGAGUCCCGUACGGAACG, 0.906.
Take GUUCCGUUGGCGUAAUGGUAACGCAUCUCCAUCCUAAGGAGAAGACUGCGGGUUCGAGUCCCGUACGGAACG: the yeast fitness came out at 0.671.
With GUUCCGUUGGCGUAAUGGUAACGCAUGUCCCUCCUAAGGAGAAGUCUGCGGGUUAGAGUCCCGUACGGAACG, the yeast fitness was at most 0.5.
On to GUUCCGUUGGCGUAAUGGUAACGCAUCUCCCUCCUAAGGAGAAGACUGCGGGUUCGGGUCCCGUACGGAACG, for which the yeast fitness was 1.08.
Consider GUUCCGUUGGCGUAAUGGUAACGCAUCUCCCUCCUAAGGAGAAGACUGCGGGUUCGUGUCCCGUACGGAACG, for which the yeast fitness worked out at 0.772.
Under GUUCCGUUGGCGUAAUGGUAACGCAUCUCCCUCCUAAGGAGAAGACUGCGGGUUCGCGUCCCGUACGGAACG stands 0.697.
On to GUUCCGUUGGCGUAAUGGUAACGCAUCUUCCUCCUAAGGAGAAGACUGCGGGUUCGAGUCCCGUACGGAACG, for which the yeast fitness stood at 0.997.
With GUUCCGUUGGCGUAAUGGUAACGCAUCUGCCUCCUAAGGAGAAGACUGCGGGUUCGAGUCCCGUACGGAACG, the yeast fitness was 0.721.
With GUUCCGUUGGCGUAAUGGUAACGCAUCUCCCUCCUAAGGAGAAGUCUGCGGGUCCGACUCCCGUACGGAACG, the yeast fitness came to 0.596.
With GUUCCGUUGGCGUAAUGGUAACGCAUCUACCUCCUAAGGAGGAGACUGCGGGUUCGAGUCCCGUACGGAACG, the yeast fitness is at most 0.5.
GUUCCGUUGGCGUAAUGGUAACGCAUCUCGCUCCUAAGGAGAAGACUGUGGGUUCGAGUCCCGUACGGAACG: the yeast fitness worked out at 0.594.
Regarding GUUCCGUUGGCGUAAUGGUAACGCAUGUCCCUCCUAAGGAGAAGACUGCGGGUUCGAGUACCGUACGGAACG, the yeast fitness is at most 0.5.
GUUCCGUUGGCGUAAUGGUAACGCAUCUACCUCCUAAAGAGAAGACUGCGGGUUCGAGUCCCGUACGGAACG: the yeast fitness is at most 0.5.
In the case of GUUCCGUUGGCGUAAUGGUAACGCAUCUCCUUCCUAAGGAGACGACUGCGGGUUCGCGUCCCGUACGGAACG, the yeast fitness is at most 0.5.
For GUUCCGUUGGCGUAAUGGUAACGCAUCUGCCUCCUAAGGAGAAGACUGCGGGUGCGAGUCGCGUACGGAACG the value was at most 0.5.
For the variant GUUCCGUUGGCGUAAUGGUAACGCAUCUUCCUCCUAAGGAGAAGACUGCGGGUUCGAGUCCCGUAUGGAACG, the yeast fitness worked out at 0.747.
As for GUUCCGUUGGCGUAAUGGUAACGCAUCUGCCUCCUAAGGAGACGACUGCGGGUUCGAGUCACGUACGGUACG, the yeast fitness is at most 0.5.
Consider GUUCCGUUGGCGUAAUGGUAACGCAUCUACCUCCUAAGGAGAAGACUGCGGGUUAGAGUCCCGUACGGAACG, for which the yeast fitness was 0.625.
GUUCCGUUGGCGUAAUGGUAACGCAUCUCGCUCCUAAGGAGAAGACUGCGGGUUCGAGCCCCGUAAGGAACG: the yeast fitness was at most 0.5.
Consider GUUCCGUUGGCGUAAUGGUAACGCAUCUCCCUCCUAAGGAGAAGACUGCGGGUUCGAGUCCCGUUCGCAACG, for which the yeast fitness was found to be 0.657.
With GUUCCGUUGGCGUAAUGGUAACGCAUCUCCCUCCUAAGGAGAAGACUGCGGGUUCGAGUCCCGUACGGUACG, the yeast fitness turned out to be 1.04.
Turning to GUUCCGUUGGCGUAAUGGUAACGCAUCUCCCUACUAAGGGGAAGACUGCGGGUUCGAGUCCCGUACGGACCG, the yeast fitness was at most 0.5.
For GUUCCGUUGGCGUAAUGGUAACGCAUUUCCCUCGUAAGGAGAAGACUGCGGGUUCGAGUCCCGUACGGAACG the value was 0.748; for GUUCCGUUGGCGUAAUGGUAACGCAUCUCACUCCUAAGGAGAAGACUGCGGGUUCGAGUCCCGUACUGAACG, 0.776; for GUUCCGUUGGCGUAAUGGUAACGCAUCUCCUUCCUAAGGAUAAGACUGCGGGUUCGAGUCCCGUACGGAACG, 0.739.
GUUCCGUUGGCGUAAUGGUAACGCAUCUCCCUCCUAAGGAGAAGACUGCGGGUUCGAGUCCCGUCCGGAACG: the yeast fitness is 1.01.
Consider GUUCCGUUGGCGUAAUGGUAACGCAUCUCCCUCCUAAGGAGAAGACUGCGGGUUCGAGUCCCGUGCGGAACG, for which the yeast fitness was 0.956.
GUUCCGUUGGCGUAAUGGUAACGCAUCUCGCUCCUAAGGAGAAGACUGCGGGUUCGACUCCCGUAAGGAACG: the yeast fitness was at most 0.5.
For GUUCCGUUGGCGUAAUGGUAACGCAUCUCCUUCCUAACGAGAAGACUGCGGGUUCGAGUCCUGUACGGAACG the value was 0.697; for GUUCCGUUGGCGUAAUGGUAACGCAUUUCCCUCCUAAGGAGAAGACUGCGGGUUCGAGUCCCGUACGGAACG, 0.901.
Take GUUCCGUUGGCGUAAUGGUAACGCAUCUCCUUCCUAACGAGAAGACUACGGGUUCGAGUCCCGUACGGAACG: the yeast fitness was 0.651.
Under GUUCCGUUGGCGUAAUGGUAACGCAUUUCCCUCCUAAGGAGAAGACUGCGGGUUCGAGUCCCGUACGGCACG stands 0.73; under GUUCCGUUGGCGUAAUGGUAACGCAUCUCCAUCCUAAGGAGAAGCCUGCAGGUUCGAGUCCCGUACGGAACG, 0.536; under GUUCCGUUGGCGUAAUGGUAACGCAUCUCCCUCCUAAGGAGAAGACUGCGGGUUCGAGUCCCGUACGGAGCG, 1.04.
In the case of GUUCCGUUGGCGUAAUGGUAACGCAUCUCCCUCCUAAGGAGAAGACUGCGGGUUCGAGUCCCGUACGGAUCG, the yeast fitness was 1.01.
